From publication PMC9055608 (RSC Advances, 2020)
“And” between values parts separate entries of the source, which are not always exact repeats. Equal values may be shown once.

Key:
SKOV3 = assay: MTT cell proliferation assay, SKOV3; type: cell-based, human; conditions: Homo sapiens, SK-OV-3, 72 h
In short: (§1)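 ATCC lines grown in DMEM or RPMI-1640 with 10% heat-inactivated FBS and 1% penicillin/streptomycin at 37 °C, 5% CO2. Log-phase cells seeded at about 4000–5000/well and left to adhere 24 h. Sextuplicate wells, 72 h. MTT for 4 h, then DMSO and absorbance. IC50 taken from dose–response curves.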

DU-145 = assay: MTT cell proliferation assay, DU-145; type: cell-based, human; conditions: Homo sapiens, DU-145, 72 h
In short: as §1

[1] = Pathological tissue sections; type: in vivo, nude mice; conditions: tissues exposed to different dosages; end of 9 day treatment; HE staining
In short: (§2)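 Tumour-bearing nude mice were anaesthetised and killed after the 9-day dosing. Heart, liver, spleen, lung, kidney, brain and tumour were fixed in 10% formalin, embedded in paraffin, cut into 4 μm sections and stained with haematoxylin–eosin.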

in vivo = type: in vivo, rats
N87 = assay: MTT cell proliferation assay, N87; type: cell-based, human; conditions: Homo sapiens, 72 h
In short: as §1

MCF-7 xenograft tumour [2] = assay: Pathological tissue sections; type: in vivo, nude mice
In short: as §2

[3] = test system: GES-1 human normal gastric epithelial cells; assay: MTT assay, cytotoxicity against normal cell line GES-1; type: cell-based; conditions: for OD value (mean ± SD): GES-1
In short: (§3)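 Cells seeded at about 4000–5000/well and allowed 24 h to adhere. MTT for 4 h, formazan dissolved in DMSO, absorbance read, and inhibition rate per concentration reported.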

SKMEL-28 = assay: MTT cell proliferation assay, SKMEL-28; type: cell-based, human; conditions: Homo sapiens, SK-MEL-28, 72 h
In short: as §1

HT-29 = assay: MTT cell proliferation assay, HT-29; type: cell-based, human; conditions: Homo sapiens, HT-29, 72 h
In short: as §1

A375 = assay: MTT cell proliferation assay, A375; type: cell-based, human; conditions: Homo sapiens, A-375, 72 h
In short: as §1

MDA-MB453 = assay: MTT cell proliferation assay, MDA-MB453; type: cell-based, human; conditions: Homo sapiens, MDA-MB-453, 72 h
In short: as §1

MDA-MB231 = assay: MTT cell proliferation assay, MDA-MB231; type: cell-based, human; conditions: Homo sapiens, MDA-MB-231, 72 h
In short: as §1

SKBR3 = assay: MTT cell proliferation assay, SKBR3; type: cell-based, human; conditions: Homo sapiens, SK-BR-3, 72 h
In short: as §1

[4] = Mouse weight during in vivo efficacy study; parameters: species or system nude mice; conditions: during the nine days of treatment
[5] = test system: LO2 human normal liver cells; assay: MTT assay, cytotoxicity against normal cell line LO2; type: cell-based
In short: as §3

MCF-7 = assay: MTT cell proliferation assay, MCF-7; type: cell-based, human; conditions: Homo sapiens, MCF7, 72 h
In short: as §1

A-549 = assay: MTT cell proliferation assay, A-549; type: cell-based, human; conditions: Homo sapiens, A549, 72 h
In short: as §1

[6] = test system: BEAS-2B human normal lung epithelial cell; assay: MTT assay, cytotoxicity against normal cell line BEAS-2B; type: cell-based
In short: as §3

MCF-7 xenograft tumour [7] = assay: Drug efficacy in vivo, MCF-7 breast cancer model; parameters: species or system nude mice
Calu-3 = assay: MTT cell proliferation assay, Calu-3; type: cell-based, human; conditions: Homo sapiens, Calu-3, 72 h
In short: as §1

cancer cell lines = assay: MTT assay, cancer cell lines; type: cell-based; conditions: Homo sapiens, read-out: IC50 of other tumour cells
In short: as §1

[8] = Biochemical indexes in serum and plasma; type: in vivo, mice; conditions: for BUN mean ± SD: plasma; for BUN mean ± SD / ALT mean ± SD / AST mean ± SD / CRE mean ± SD: DHDK micelles every day for 9 days; for ALT mean ± SD / AST mean ± SD / CRE mean ± SD: serum
In short: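 Female mice were split into four groups (n = 6) and injected daily for 9 days with test-compound micelles, following the dosing regimen of the xenograft study. Animals were killed on the last dosing day. Kits measured AST, ALT and creatinine in serum, and urea nitrogen in plasma.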

[9] = test system: normal cell lines (LO2, GES-1, BEAS-2B); assay: MTT assay, normal cell lines; type: cell-based, human; conditions: all DHDK concentrations
In short: as §3

Tissue distribution = type: in vivo, SD rats; conditions: for CL / AUC(0-inf): rat; for CL: tail vein injection of DHDK solution; for AUC(0-inf): iv, 14 mg/kg
In short: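 SD rats (12 male, 12 female), fasted 12 h, received an intravenous dose of 14 mg kg−1 test-compound micelles. Six rats were killed at each of 0.25, 1, 4 and 24 h. Heart, liver, spleen, lung and kidney were rinsed in ice-cold saline, weighed, homogenised and stored at −80 °C. Samples were extracted with MTBE using curcumin internal standard. Analysis was by C18 LC-ESI-MS/MS (formic acid/acetonitrile gradient, MRM m/z 294.98→106.67).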

[10] = Homo sapiens, GES1, read-out: Inhibition rate

O=C(/C=C/CCc1ccc(O)cc1)/C=C/c1ccc(O)cc1 [DHDK, (1E,4E)-1,7-Bis(4-hydroxyphenyl)hepta-1,4-dien-3-one]
IC50 (SKOV3): 9.59 ± 0.44 µM
IC50 (DU-145): 4.62 ± 0.22 µM
toxicity in tissue slices [1]: No toxicity was observed
AUC(0–t) of DHDK high-dose group as share of cisplatin group (in vivo; after dose conversion, DHDK 40 mg kg^−1 vs cisplatin 5 mg kg^−1): 7.3%
AUC(0-inf) (in vivo; rat, in vivo, iv, 14 mg/kg): 534 ng·h/mL
AUC(0-t) (in vivo; rat, in vivo, iv, 14 mg/kg): 459 ng·h/mL
half-life (in vivo; rat, in vivo, iv, 14 mg/kg): 107 min
V 1 (in vivo; rat, tail vein injection 14 mg kg^−1 DHDK solution): 0.037 L/kg
t 1/2α (in vivo; rat, tail vein injection 14 mg kg^−1 DHDK solution, two-compartmental analysis): 3.84 min
IC50 (N87): 10.8 ± 0.5 µM
tumour histopathology (MCF-7 xenograft tumour [2]; high-dose group, DHDK 40 mg kg^−1): A large amount of tumour necrosis with nuclear envelope breakdown and dissolved nucleus
tumour histopathology (MCF-7 xenograft tumour [2]; low-dose group, DHDK 10 mg kg^−1): A small amount of punctate nucleolysis and a low degree of necrosis
tumour histopathology (MCF-7 xenograft tumour [2]; medium-dose group, DHDK 20 mg kg^−1): point necrosis and dissolved nucleus
OD value (mean ± SD) ([3]; DHDK 0.14 μmol·L^−1): 0.71 ± 0.0031
OD value (mean ± SD) ([3]; DHDK 0.42 μmol·L^−1): 0.71 ± 0.0098
OD value (mean ± SD) ([3]; DHDK 1.26 μmol·L^−1): 0.71 ± 0.0051
OD value (mean ± SD) ([3]; DHDK 3.8 μmol·L^−1): 0.70 ± 0.0035
OD value (mean ± SD) ([3]; DHDK 11.3 μmol·L^−1): 0.69 ± 0.0097
OD value (mean ± SD) ([3]; DHDK 34.0 μmol·L^−1): 0.68 ± 0.0075
inhibition at 0.14 µM [3, 10]: 0.17%
inhibition at 0.42 µM [3, 10]: 0.53%
inhibition at 1.26 µM [3, 10]: 1.06%
inhibition at 3.8 µM [3, 10]: 1.35%
inhibition at 11.3 µM [3, 10]: 3.53%
inhibition at 34 µM [3, 10]: 4.85%
IC50 (SKMEL-28): 9.26 ± 0.57 µM
IC50 (HT-29): 4.79 ± 0.54 µM
IC50 (A375): 6.64 ± 0.4 µM
IC50 (MDA-MB453): 10.4 ± 0.92 µM
IC50 (MDA-MB231): 4.49 µM
IC50 (SKBR3): 1710 ± 100 nM
mouse weight course (in words) [4]: stable weight
inhibition at 0.14 µM ([5]; Homo sapiens, read-out: Inhibition rate, LO2, DHDK 0.14 μmol·L^−1): 1.36%
inhibition at 0.42 µM ([5]; Homo sapiens, read-out: Inhibition rate, LO2, DHDK 0.42 μmol·L^−1): 1.51%
inhibition at 1.26 µM ([5]; Homo sapiens, read-out: Inhibition rate, LO2, DHDK 1.26 μmol·L^−1): 1.87%
inhibition at 3.8 µM ([5]; Homo sapiens, read-out: Inhibition rate, LO2, DHDK 3.8 μmol·L^−1): 2.08%
inhibition at 11.3 µM ([5]; Homo sapiens, read-out: Inhibition rate, LO2, DHDK 11.3 μmol·L^−1): 2.57%
OD value (mean ± SD) ([5]; LO2, DHDK 0.14 μmol·L^−1): 0.69 ± 0.013
OD value (mean ± SD) ([5]; LO2, DHDK 0.42 μmol·L^−1): 0.68 ± 0.039
OD value (mean ± SD) ([5]; LO2, DHDK 1.26 μmol·L^−1): 0.68 ± 0.022
OD value (mean ± SD) ([5]; LO2, DHDK 3.8 μmol·L^−1): 0.68 ± 0.031
OD value (mean ± SD) ([5]; LO2, DHDK 11.3 μmol·L^−1): 0.68 ± 0.0066
Inhibition rate ([5]; LO2, DHDK 34.0 μmol·L^−1): 4.17%
OD value (mean ± SD) ([5]; LO2, DHDK 34.0 μmol·L^−1): 0.67 ± 0.025
IC50 (MCF-7): 9.09 ± 0.46 µM
IC50 (A-549): 8.01 ± 0.44 µM
Inhibition rate ([6]; DHDK 0.14 μmol·L^−1): 0.059%
OD value (mean ± SD) ([6]; DHDK 0.14 μmol·L^−1): 0.66 ± 0.0017
OD value (mean ± SD) ([6]; DHDK 0.42 μmol·L^−1): 0.66 ± 0.0028
OD value (mean ± SD) ([6]; DHDK 1.26 μmol·L^−1): 0.66 ± 0.0027
OD value (mean ± SD) ([6]; DHDK 3.8 μmol·L^−1): 0.66 ± 0.0010
OD value (mean ± SD) ([6]; DHDK 11.3 μmol·L^−1): 0.64 ± 0.0028
OD value (mean ± SD) ([6]; DHDK 34.0 μmol·L^−1): 0.63 ± 0.0030
inhibition at 0.42 µM ([6]; Homo sapiens, read-out: Inhibition rate, BEAS-2B, DHDK 0.42 μmol·L^−1): 0.5%
inhibition at 1.26 µM ([6]; Homo sapiens, read-out: Inhibition rate, BEAS-2B, DHDK 1.26 μmol·L^−1): 0.83%
inhibition at 3.8 µM ([6]; Homo sapiens, read-out: Inhibition rate, BEAS-2B, DHDK 3.8 μmol·L^−1): 0.86%
inhibition at 11.3 µM ([6]; Homo sapiens, read-out: Inhibition rate, BEAS-2B, DHDK 11.3 μmol·L^−1): 3.1%
inhibition at 34 µM ([6]; Homo sapiens, read-out: Inhibition rate, BEAS-2B, DHDK 34.0 μmol·L^−1): 4.82%
tumour inhibition rate of DHDK high-dose group as share of the cisplatin group (MCF-7 xenograft tumour [7]; DHDK 40 mg kg^−1 vs cisplatin 5 mg kg^−1): 74.6%
Tumour weight (mean) (MCF-7 xenograft tumour [7]; group B, low-dose, DHDK micelles 10 mg kg^−1 every day for 9 days): 597.04 ± 38.19
Tumour weight (mean) (MCF-7 xenograft tumour [7]; group C, medium-dose, DHDK micelles 20 mg kg^−1 every day for 9 days): 540.53 ± 63.76
Tumour weight (mean) (MCF-7 xenograft tumour [7]; group D, high-dose, DHDK micelles 40 mg kg^−1 every day for 9 days): 435.13 ± 140.10
Inhibition rate (IR) determined as tumour weight (MCF-7 xenograft tumour [7]; high-dose, DHDK 40 mg kg^−1 every day for 9 days): 47.85%
Inhibition rate (IR) determined as tumour weight (MCF-7 xenograft tumour [7]; low-dose, DHDK 10 mg kg^−1 every day for 9 days): 28.44%
Inhibition rate (IR) determined as tumour weight (MCF-7 xenograft tumour [7]; medium-dose, DHDK 20 mg kg^−1 every day for 9 days): 35.22%
IC50 (Calu-3): 6.65 ± 0.42 µM
IC50 (cancer cell lines): < 11 µM and < 3.25 µg/mL
liver and kidney toxicity (from BUN, CRE, AST, ALT) ([8]; all administration groups vs blank group): no potential liver and kidney toxicity
BUN mean ± SD ([8]; high dose group): 9.86 ± 0.33 mmol/L
BUN mean ± SD ([8]; low dose group): 10.16 ± 1.35 mmol/L
BUN mean ± SD ([8]; medium dose group): 9.74 ± 0.47 mmol/L
ALT mean ± SD ([8]; high dose group): 38.41 ± 0.67 U L^−1
AST mean ± SD ([8]; high dose group): 52.98 ± 3.07 U L^−1
CRE mean ± SD ([8]; high dose group): 82.97 ± 2.97 µmol/L
ALT mean ± SD ([8]; low dose group): 39.18 ± 0.81 U L^−1
AST mean ± SD ([8]; low dose group): 50.90 ± 3.04 U L^−1
CRE mean ± SD ([8]; low dose group): 78.85 ± 3.90 µmol/L
ALT mean ± SD ([8]; medium dose group): 39.70 ± 2.75 U L^−1
AST mean ± SD ([8]; medium dose group): 50.93 ± 0.81 U L^−1
CRE mean ± SD ([8]; medium dose group): 87.97 ± 7.63 µmol/L
inhibition rate of each group on normal cells [9]: less than 5%
CL (Tissue distribution; Heart): 50.93 ± 26.52 L·kg/h
CL (Tissue distribution; Kidney): 244.93 ± 9.95 L·kg/h
CL (Tissue distribution; Liver): 5.846 ± 1.02 L·kg/h
CL (Tissue distribution; Lung): 8.89 ± 1.97 L·kg/h
CL (Tissue distribution; Spleen): 81.66 ± 45.73 L·kg/h
AUC(0-inf) (Tissue distribution; Sprague-Dawley (SD), kidney): 57.2 ± 32.3 ng·h/mL
AUC(0-inf) (Tissue distribution; Sprague-Dawley (SD), lung): 1630 ± 299 ng·h/mL
AUC(0-inf) (Tissue distribution; Sprague-Dawley (SD), spleen): 207 ± 84.3 ng·h/mL
AUC(0-inf) (Tissue distribution; both, SD, heart): 414 ± 364 ng·h/mL
AUC(0-inf) (Tissue distribution; both, SD, liver): 2450 ± 425 ng·h/mL
order of DHDK concentration in different tissues (Tissue distribution; rats, 14 mg kg^−1 tail vein): lung > liver > heart > kidney > spleen
order of clearance rates in tissues (Tissue distribution; rats, 14 mg kg^−1 tail vein): kidney > spleen > heart > lung > liver
